The target in series [1] is T1, E-selectin (Homo sapiens, UniProt P16581).
T1 sequence (P16581 22-610): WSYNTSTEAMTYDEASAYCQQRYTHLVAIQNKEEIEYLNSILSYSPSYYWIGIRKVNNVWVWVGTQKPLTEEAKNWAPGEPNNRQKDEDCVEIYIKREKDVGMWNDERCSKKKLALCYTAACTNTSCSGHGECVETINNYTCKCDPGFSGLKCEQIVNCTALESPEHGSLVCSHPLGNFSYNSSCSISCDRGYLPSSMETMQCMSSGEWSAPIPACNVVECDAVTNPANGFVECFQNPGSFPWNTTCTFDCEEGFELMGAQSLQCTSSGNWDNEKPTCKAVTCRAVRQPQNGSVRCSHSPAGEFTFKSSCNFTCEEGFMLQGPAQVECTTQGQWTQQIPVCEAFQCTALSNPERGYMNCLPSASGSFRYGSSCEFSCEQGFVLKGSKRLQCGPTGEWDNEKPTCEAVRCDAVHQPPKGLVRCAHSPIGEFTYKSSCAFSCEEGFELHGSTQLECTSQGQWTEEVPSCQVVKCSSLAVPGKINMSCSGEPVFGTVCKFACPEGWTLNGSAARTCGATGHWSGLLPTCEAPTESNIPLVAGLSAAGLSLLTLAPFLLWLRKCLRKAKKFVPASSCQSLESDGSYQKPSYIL
The series can be described thus: SPR direct binding to E-selectin-functionalized sensor chip.

A short description of series [2]: Water solubility of peptides. It counts as physicochemical. The settings on record: after HPLC purification; qualitative.
The test system of series [3] is E-selectin on HUVEC cells. It counts as cell-based, human. As to conditions: 10 μM in HKR pH 7.4, 30 min; 10 ng/mL TNFα for 12 h; heparin/HKR washes. Summed up: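 Human umbilical vein endothelial cells (HUVEC) were cultured as two parallel sets, with or without TNFα, to induce E‑selectin overexpression. Both sets were incubated for 30 min with 10 μM rhodamine‑labelled peptide/[60]fullerene conjugate (binding peptide or non‑binding control sequence). Cells were then washed thoroughly with heparin and HKR buffer and imaged by live‑cell confocal microscopy.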

Data on four compounds can be found in publication PMC9826239 (Angewandte Chemie (International Ed. in English), 2022).

The term Kd denotes the free concentration of one partner at which half of the binding sites on the other are occupied at equilibrium, for simple one-to-one binding.

Residues, ends and D or L forms follow the SMILES beside them. *: point of attachment. X1 = [N-]=[N+]=NCCOCCOCCOCCOCC(=O)*

In series [1], `CC[C@H](C)[C@H](N)C(=O)N[C@@H](CCC(=O)O)C(=O)N[C@@H](CC(C)C)C(=O)N[C@@H](CC(C)C)C(=O)N[C@@H](CCC(N)=O)C(=O)N[C@@H](C)C(=O)N[C@@H](CCCNC(=N)N)C(=O)N[C@@H](CCCCNC(=O)COCCOCCOCCOCCN=[N+]=[N-])C(N)=O` [P1, IELLQARK‐(PEG)4‐N3] (H-IELLQARK(X1)-NH2) showed a Kd of 0.0516 mM. For the same compound, in series [2], the water solubility result is “excellent purity and water solubility”.
`CC[C@H](C)[C@H](NC(=O)COCCOCCOCCOCCN=[N+]=[N-])C(=O)N[C@@H](CCC(=O)O)C(=O)N[C@@H](CC(C)C)C(=O)N[C@@H](CC(C)C)C(=O)N[C@@H](CCC(N)=O)C(=O)N[C@@H](C)C(=O)N[C@@H](CCCNC(=N)N)C(N)=O` [P2, N3‐(PEG)4‐IELLQAR] (X1-IELLQAR-NH2) showed a Kd in series [1] of 2.95 mM. Moreover, in series [2], the water solubility result is “excellent purity and water solubility”.
As to C60-(IELLQARK)12 [F1], the “dissociation behaviour in SPR sensorgrams” value in series [1] ((12.5-0.78) μM, t>240 s, initial fast then extremely slow dissociation phase) is listed as “two‐phase dissociation process”. Moreover, the “affinity increase relative to its monomeric counterpart” value in series [1] (F1 vs monomeric peptide, E-selectin SPR) was “up to 3 orders of magnitude”. In addition, the “affinity enhancement (β) factor” value in series [1] (multivalent effect of F1, twelve peptide units, SI section 6.5, eq. 3) is on record as 71.
With C60-(ISELRSE)12 [FC], the “cell fluorescence, TNFα-treated HUVEC cells, confocal microscopy” value in series [3] is listed as “residual fluorescence”.
